Experimental data taken from ChEMBL document CHEMBL4321880 (J Med Chem, 2020).

Tests used:
Cytochrome P450 3A4 [1] = biological target: T1, Cytochrome P450 3A4 (Homo sapiens, UniProt P08684); test: (§1) Induction of CYP3A4 in CRISPR/Cas9-mediated CYP3A5 knock-out and doxycycline-induced CYP3A4 overexpressing human AsPC1 cells assessed as increase in 1-hydroxymidazolam formation using midazolam as substrate pretreated with doxycycline for 24 hrs followed by incubation with compound at higher concentrations for 24 hrs by LC-MS/MS analysis; assay type: ADME, cell-based; settings: aspc1, 24 h
T1 sequence (P08684 whole entry): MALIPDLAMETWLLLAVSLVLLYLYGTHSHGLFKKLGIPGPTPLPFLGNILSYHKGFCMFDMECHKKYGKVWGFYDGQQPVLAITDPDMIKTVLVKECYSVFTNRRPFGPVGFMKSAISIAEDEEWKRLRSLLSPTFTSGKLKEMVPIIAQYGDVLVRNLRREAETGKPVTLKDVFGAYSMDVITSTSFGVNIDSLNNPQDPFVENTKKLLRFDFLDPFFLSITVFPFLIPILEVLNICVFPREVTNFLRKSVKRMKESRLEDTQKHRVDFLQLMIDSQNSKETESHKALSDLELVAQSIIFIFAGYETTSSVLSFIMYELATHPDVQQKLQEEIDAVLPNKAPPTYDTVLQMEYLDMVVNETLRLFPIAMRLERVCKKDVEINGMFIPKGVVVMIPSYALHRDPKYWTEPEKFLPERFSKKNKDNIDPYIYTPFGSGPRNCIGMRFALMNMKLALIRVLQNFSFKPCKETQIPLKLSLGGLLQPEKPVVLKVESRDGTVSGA
Method in brief: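 AsPC-1 CYP3A5−/− cells with Dox-inducible CYP3A4, 10,000 cells/well, induced with 100 ng/mL doxycycline. 24 h later given compound (16-point 1:2 series, 0.0003–10 μM) plus 5 μM midazolam, final DMSO 0.66%, for 24 h. Quenched with acetonitrile containing warfarin internal standard. 1-Hydroxymidazolam measured by LC-MS/MS and normalized to DMSO control (100%).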

CYP3A5 [2] = biological target: T2, CYP3A5 (Homo sapiens, UniProt P20815); test: Inhibition of human recombinant CYP3A5 expressed in supersomes assessed as decrease in formation of D-luciferin using luciferin-IPA as substrate incubated for 10 mins in presence of NADPH by P450-Glo luminescence assay; settings: probe luciferin-IPA
T2 sequence (P20815 whole entry): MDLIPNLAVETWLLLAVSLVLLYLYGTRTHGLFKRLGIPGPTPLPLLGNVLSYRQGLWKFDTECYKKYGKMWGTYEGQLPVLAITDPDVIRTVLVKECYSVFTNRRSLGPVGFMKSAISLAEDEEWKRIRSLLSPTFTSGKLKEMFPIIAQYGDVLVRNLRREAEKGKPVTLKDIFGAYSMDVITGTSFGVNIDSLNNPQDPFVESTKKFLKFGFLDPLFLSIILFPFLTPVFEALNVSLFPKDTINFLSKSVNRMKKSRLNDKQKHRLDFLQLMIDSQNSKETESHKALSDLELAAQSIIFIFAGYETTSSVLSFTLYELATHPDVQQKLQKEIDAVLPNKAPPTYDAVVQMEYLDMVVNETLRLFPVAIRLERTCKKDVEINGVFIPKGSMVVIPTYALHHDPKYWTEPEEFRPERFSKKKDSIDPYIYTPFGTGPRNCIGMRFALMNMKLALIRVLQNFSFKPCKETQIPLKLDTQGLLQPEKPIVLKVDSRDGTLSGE

CYP3A5 [3] = biological target: T2, CYP3A5; test: Inhibition of human recombinant CYP3A5 expressed in supersomes assessed as decrease in formation of D-luciferin at 1.89 uM using luciferin-IPA as substrate incubated for 10 mins in presence of NADPH by P450-Glo luminescence assay relative to control; settings: probe luciferin-IPA
Cytochrome P450 3A4 [4] = biological target: T1, Cytochrome P450 3A4; test: Inhibition of human recombinant CYP3A4 expressed in supersomes assessed as decrease in formation of D-luciferin at 1.89 uM using luciferin-IPA as substrate incubated for 10 mins in presence of NADPH by P450-Glo luminescence assay relative to control; assay type: ADME; settings: recombinant enzyme
Method in brief: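 P450-Glo assay with supersomes containing POR, cytochrome b5 and recombinant human CYP3A4, 0.1 pmol enzyme. Run in 100 mM KPO4 pH 7.4 with 3 μM Luciferin-IPA, started with NADPH, 10 min at 37 °C. Detection reagent added for 20 min at room temperature, then luminescence read. Final DMSO 0.1%.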

Cytochrome P450 1A2 = biological target: T3, Cytochrome P450 1A2 (Homo sapiens, UniProt P05177); test: Inhibition of CYP1A2 in human liver microsomes assessed as formation of hydroxytacrine at 1.85 uM using tacrine as substrate incubated for 10 mins in presence of NADPH by LC-MS/MS analysis; assay type: ADME
T3 sequence (P05177 whole entry): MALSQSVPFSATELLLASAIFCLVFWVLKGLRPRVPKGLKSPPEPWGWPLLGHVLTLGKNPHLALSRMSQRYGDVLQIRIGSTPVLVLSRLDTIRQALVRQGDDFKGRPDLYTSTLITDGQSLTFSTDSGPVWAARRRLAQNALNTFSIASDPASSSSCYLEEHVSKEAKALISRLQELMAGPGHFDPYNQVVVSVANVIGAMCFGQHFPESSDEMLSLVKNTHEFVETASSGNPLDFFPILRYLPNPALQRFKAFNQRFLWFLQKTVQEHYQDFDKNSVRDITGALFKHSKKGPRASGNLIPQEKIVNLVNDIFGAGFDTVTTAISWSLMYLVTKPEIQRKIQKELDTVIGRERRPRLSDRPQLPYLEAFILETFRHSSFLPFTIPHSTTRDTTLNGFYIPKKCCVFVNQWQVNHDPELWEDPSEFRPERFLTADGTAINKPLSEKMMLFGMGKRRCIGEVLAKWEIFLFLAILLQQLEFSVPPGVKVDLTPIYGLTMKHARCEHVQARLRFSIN
Method in brief: (§2)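 Pooled human liver microsomes with 2 mM NADPH in 100 mM KPO4 pH 7.4, 5 mM MgCl2, 37 °C, technical triplicate, final DMSO 0.2%. Probe (substrate, level, protein, time): 1A2 tacrine 5 μM, 0.2 mg/mL, 10 min; 2B6 bupropion 100 μM, 0.25 mg/mL, 10 min; 2C8 amodiaquine 5 μM, 0.25 mg/mL, 10 min; 2C9 tolbutamide 100 μM, 0.5 mg/mL, 15 min; 2C19 mephenytoin 100 μM, 0.25 mg/mL, 60 min; 2D6 dextromethorphan 5 μM, 0.5 mg/mL, 10 min; 3A4 midazolam 2.5 μM or testosterone 50 μM, 0.25 mg/mL, 10 min. Methanol quench, metabolites measured by LC-MS/MS.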

Cytochrome P450 2B6 = biological target: T4, Cytochrome P450 2B6 (Homo sapiens, UniProt P20813); test: Inhibition of CYP2B6 in human liver microsomes assessed as formation of hydroxybupropion at 1.85 uM using bupropion as substrate incubated for 10 mins in presence of NADPH by LC-MS/MS analysis; assay type: ADME; method in brief: as §2
T4 sequence (P20813 whole entry): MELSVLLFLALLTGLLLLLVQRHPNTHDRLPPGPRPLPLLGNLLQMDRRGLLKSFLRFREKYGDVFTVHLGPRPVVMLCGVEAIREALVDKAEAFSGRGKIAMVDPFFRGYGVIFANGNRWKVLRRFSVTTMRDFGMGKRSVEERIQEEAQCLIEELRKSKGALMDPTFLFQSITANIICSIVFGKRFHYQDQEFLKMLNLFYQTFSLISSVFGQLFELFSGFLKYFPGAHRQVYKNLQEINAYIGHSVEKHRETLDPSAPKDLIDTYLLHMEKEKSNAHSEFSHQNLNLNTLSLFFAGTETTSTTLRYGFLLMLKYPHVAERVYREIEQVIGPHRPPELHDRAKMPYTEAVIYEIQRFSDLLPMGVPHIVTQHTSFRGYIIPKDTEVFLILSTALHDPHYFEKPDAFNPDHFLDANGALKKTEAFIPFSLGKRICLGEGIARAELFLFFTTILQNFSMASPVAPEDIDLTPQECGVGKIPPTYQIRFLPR

Cytochrome P450 2C8 = biological target: T5, Cytochrome P450 2C8 (Homo sapiens, UniProt P10632); test: Inhibition of CYP2C8 in human liver microsomes assessed as formation of desethylamodiaquine at 1.85 uM using amodiaquine as substrate incubated for 10 mins in presence of NADPH by LC-MS/MS analysis; assay type: ADME; method in brief: as §2
T5 sequence (P10632 whole entry): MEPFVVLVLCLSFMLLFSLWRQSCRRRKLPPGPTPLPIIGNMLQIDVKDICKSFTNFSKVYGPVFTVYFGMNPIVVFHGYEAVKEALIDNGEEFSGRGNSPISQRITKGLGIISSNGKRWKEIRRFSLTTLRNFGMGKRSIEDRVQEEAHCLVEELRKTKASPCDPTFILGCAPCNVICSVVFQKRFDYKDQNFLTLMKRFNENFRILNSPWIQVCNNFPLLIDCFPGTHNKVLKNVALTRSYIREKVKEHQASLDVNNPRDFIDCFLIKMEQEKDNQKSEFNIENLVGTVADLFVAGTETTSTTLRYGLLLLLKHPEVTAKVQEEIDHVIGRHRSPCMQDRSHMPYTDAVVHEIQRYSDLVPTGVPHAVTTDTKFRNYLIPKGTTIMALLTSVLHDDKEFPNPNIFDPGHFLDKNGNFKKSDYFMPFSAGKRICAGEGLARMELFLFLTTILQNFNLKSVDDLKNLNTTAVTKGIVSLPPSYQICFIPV

Cytochrome P450 2C9 = Cytochrome P450 2C9 (Homo sapiens, UniProt P11712); test: Inhibition of CYP2C9 in human liver microsomes assessed as formation of alpha-hydroxytolbutamide at 1.85 uM using tolbutamide as substrate incubated for 15 mins in presence of NADPH by LC-MS/MS analysis; assay type: ADME; settings: 0.25 h; method in brief: as §2
Cytochrome P450 2C9, sequence (P11712 whole entry): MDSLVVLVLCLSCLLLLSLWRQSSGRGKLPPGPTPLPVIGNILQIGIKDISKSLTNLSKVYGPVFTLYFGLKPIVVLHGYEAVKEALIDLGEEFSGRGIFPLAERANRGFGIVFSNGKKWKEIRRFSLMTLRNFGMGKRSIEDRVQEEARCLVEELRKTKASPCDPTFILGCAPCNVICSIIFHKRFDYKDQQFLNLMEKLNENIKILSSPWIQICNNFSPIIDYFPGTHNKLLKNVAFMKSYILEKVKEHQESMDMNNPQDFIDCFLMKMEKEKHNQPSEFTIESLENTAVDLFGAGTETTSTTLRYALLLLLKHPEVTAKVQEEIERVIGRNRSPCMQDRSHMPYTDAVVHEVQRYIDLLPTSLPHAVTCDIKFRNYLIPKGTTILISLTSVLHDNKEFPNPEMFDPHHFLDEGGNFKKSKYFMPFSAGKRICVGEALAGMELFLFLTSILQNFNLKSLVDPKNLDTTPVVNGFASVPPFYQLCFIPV

Cytochrome P450 2C19 = Cytochrome P450 2C19 (Homo sapiens, UniProt P33261); test: Inhibition of CYP2C19 in human liver microsomes assessed as formation of 4-hydroxymephenytoin at 1.85 uM using mephenytoin as substrate incubated for 60 mins in presence of NADPH by LC-MS/MS analysis; assay type: ADME; settings: 1 h; method in brief: as §2
Cytochrome P450 2C19, sequence (P33261 whole entry): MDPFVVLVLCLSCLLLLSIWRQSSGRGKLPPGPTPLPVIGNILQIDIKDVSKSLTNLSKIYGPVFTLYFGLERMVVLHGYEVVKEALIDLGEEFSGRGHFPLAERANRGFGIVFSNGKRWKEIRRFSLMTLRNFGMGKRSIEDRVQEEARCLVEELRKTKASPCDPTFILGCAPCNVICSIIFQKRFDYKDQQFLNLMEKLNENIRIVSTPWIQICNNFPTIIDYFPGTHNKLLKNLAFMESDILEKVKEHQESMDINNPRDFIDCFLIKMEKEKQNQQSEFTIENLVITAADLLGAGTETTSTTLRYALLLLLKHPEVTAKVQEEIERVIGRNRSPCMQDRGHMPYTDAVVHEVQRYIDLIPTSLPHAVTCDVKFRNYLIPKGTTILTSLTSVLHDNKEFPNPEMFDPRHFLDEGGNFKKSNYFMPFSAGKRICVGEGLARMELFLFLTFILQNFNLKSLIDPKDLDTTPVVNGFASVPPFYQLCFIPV

Cytochrome P450 2D6 = Cytochrome P450 2D6 (Homo sapiens, UniProt P10635); test: Inhibition of CYP2D6 in human liver microsomes at 1.85 uM using dextromethorphan as substrate incubated for 10 mins in presence of NADPH by LC-MS/MS analysis; assay type: ADME; method in brief: as §2
Cytochrome P450 2D6, sequence (P10635 whole entry): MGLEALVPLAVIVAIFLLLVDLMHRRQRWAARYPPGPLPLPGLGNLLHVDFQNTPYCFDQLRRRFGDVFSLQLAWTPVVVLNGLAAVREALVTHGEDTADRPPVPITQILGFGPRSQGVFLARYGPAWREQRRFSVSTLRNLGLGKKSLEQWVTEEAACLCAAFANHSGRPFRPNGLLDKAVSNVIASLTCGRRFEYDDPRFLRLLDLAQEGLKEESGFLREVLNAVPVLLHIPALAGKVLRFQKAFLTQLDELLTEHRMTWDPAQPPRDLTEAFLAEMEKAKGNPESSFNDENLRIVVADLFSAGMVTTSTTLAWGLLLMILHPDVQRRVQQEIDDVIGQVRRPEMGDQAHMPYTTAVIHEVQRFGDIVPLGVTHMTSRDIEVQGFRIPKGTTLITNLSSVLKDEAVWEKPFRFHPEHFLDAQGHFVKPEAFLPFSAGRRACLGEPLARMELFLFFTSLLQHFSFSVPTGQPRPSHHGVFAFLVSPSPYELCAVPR

Cytochrome P450 3A4 [5] = biological target: T1, Cytochrome P450 3A4; test: Inhibition of CYP3A4 in human liver microsomes assessed as formation of 6-beta-hydroxytestosterone at 1.85 uM using testosterone as substrate incubated for 10 mins in presence of NADPH by LC-MS/MS analysis; assay type: ADME; method in brief: as §2
Cytochrome P450 3A4 [6] = biological target: T1, Cytochrome P450 3A4; test: as §1, with “Inhibition” for “Induction”, “decrease” for “increase”, “compound” for “compound at higher concentrations”; assay type: ADME, cell-based
Method in brief: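 AsPC-1 CYP3A5−/− cells with Dox-inducible CYP3A4, 10,000 cells/well, induced with 100 ng/mL doxycycline. Quenched with acetonitrile containing warfarin internal standard. 1-Hydroxymidazolam measured by LC-MS/MS and normalized to DMSO control (100%).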

ASPC1 = test: Increase in CYP3A4 expression in CRISPR/Cas9-mediated CYP3A5 knock-out and doxycycline-induced CYP3A4 overexpressing human AsPC1 cells at 1 uM after 24 hrs by Western blot analysis; assay type: ADME, cell-based; settings: aspc1, 24 h
Method in brief: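 Overexpression was induced with 100 ng/mL doxycycline. […] Blots were probed with anti-CYP3A4 K03 (also detects CYP3A5) and β-actin, with infrared dye secondaries. Bands were normalized to actin across triplicate gels, with DMSO set as 1.0.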

Structure (SMILES): CCC(=O)O[C@]1(C(=O)CCl)[C@@H](C)C[C@H]2[C@@H]3CCC4=CC(=O)C=C[C@]4(C)[C@@]3(F)[C@@H](O)C[C@@]21C [CLOBETASOL PROPIONATE]
- Activity (Cytochrome P450 3A4 [1]): Active
- IC90 at 10 min (CYP3A5 [2]): 1.8 µM
- inhibition at 10 min, 1.89 µM (CYP3A5 [3]): 90%
- inhibition (INH) (Cytochrome P450 3A4 [4]): Not Active
- inhibition (INH) (Cytochrome P450 1A2): Not Active
- inhibition (INH) (Cytochrome P450 2B6): Not Active
- inhibition (INH) (Cytochrome P450 2C8): Not Active
- inhibition (INH) (Cytochrome P450 2C9): Not Active
- inhibition (INH) (Cytochrome P450 2C19): Not Active
- inhibition (INH) (Cytochrome P450 2D6): Not Active
- inhibition (INH) (Cytochrome P450 3A4 [5]): Not Active
- IC50 (Cytochrome P450 3A4 [6]): Not Active
- Activity (ASPC1): Not Active
